Experimental data: ChEMBL document CHEMBL4028865, “Targeted Polypharmacology: Discovery of a Highly Potent Non-Hydroxamate Dual Matrix Metalloproteinase (MMP)-10/-13 Inhibitor” (J Med Chem, 2017)

Key:
Stromelysin-2 [1] = biological target: T1, Stromelysin-2 (Homo sapiens, UniProt P09238); experiment: Inhibition of MMP10 (unknown origin) assessed as residual activity at 10 uM using (5-FAM/QX) FRET peptide as substrate by fluorescence assay relative to control
In short: (§1)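 Residual enzyme activity read at a single 10 μM inhibitor concentration, in duplicate. Fluorescence assay on cleavage of the QXL520/5-FAM FRET peptide. Buffer was 50 mM HEPES pH 7.5 with 10 mM CaCl₂, 0.01% Brij-35 and 0.1 mg/ml BSA. GM6001 served as control inhibitor. Same assay system as the IC50 determinations.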
Target sequence in this assay (P09238 99-476 limits assumed): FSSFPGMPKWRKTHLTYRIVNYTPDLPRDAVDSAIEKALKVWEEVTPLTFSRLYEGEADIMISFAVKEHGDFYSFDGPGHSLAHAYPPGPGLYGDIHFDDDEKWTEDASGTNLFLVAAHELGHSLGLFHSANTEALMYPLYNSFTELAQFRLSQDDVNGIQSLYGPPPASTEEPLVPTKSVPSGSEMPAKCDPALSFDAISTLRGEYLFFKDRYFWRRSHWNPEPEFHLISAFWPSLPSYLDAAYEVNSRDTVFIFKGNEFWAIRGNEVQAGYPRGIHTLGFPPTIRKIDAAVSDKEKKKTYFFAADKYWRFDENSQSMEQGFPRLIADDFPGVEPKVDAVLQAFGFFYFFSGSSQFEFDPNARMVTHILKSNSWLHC

Collagenase 3 [2] = biological target: T2, Collagenase 3 (Homo sapiens, UniProt P45452); experiment: Inhibition of C-terminal tagged human recombinant MMP13 catalytic domain expressed in Escherichia coli assessed as residual activity at 10 uM using (5-FAM/QX) FRET peptide as substrate by fluorescence assay relative to control; in short: as §1
Stromelysin-2 [3] = biological target: T1, Stromelysin-2; experiment: Inhibition of MMP10 (unknown origin) assessed using (5-FAM/QX) FRET peptide as substrate by fluorescence assay
In short: (§2)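 IC50 from 10 concentrations in 3-fold dilution, starting at 10 μM or 100 μM, with two to six replicates. Run only for compounds leaving under 20% residual activity at 10 μM. Fluorescence read-out of QXL520/5-FAM FRET peptide cleavage in 50 mM HEPES pH 7.5, 10 mM CaCl₂, 0.01% Brij-35 and 0.1 mg/ml BSA. Four-parameter least-squares fit; GM6001 as control.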
Target sequence in this assay (P09238 whole entry): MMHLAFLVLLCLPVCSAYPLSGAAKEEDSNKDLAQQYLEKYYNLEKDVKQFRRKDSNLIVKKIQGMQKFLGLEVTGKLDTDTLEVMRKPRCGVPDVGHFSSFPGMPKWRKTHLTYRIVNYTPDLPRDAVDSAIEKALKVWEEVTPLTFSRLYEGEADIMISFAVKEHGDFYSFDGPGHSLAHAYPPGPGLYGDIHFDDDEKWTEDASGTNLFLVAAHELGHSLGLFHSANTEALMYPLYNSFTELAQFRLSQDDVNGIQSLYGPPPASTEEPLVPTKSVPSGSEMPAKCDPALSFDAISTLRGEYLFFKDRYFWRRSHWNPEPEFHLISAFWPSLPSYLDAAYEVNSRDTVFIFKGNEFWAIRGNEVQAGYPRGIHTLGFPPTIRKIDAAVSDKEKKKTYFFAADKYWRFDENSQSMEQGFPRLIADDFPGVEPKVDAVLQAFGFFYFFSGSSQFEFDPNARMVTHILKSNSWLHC

Collagenase 3 [4] = biological target: T2, Collagenase 3; experiment: Inhibition of C-terminal tagged human recombinant MMP13 catalytic domain expressed in Escherichia coli using (5-FAM/QX) FRET peptide as substrate by fluorescence assay; in short: as §2
[5] = biological target: Matrix metalloproteinase-14 (Homo sapiens) (UniProt P50281); experiment: Inhibition of C-terminal tagged human recombinant MMP14 catalytic domain expressed in Escherichia coli assessed as residual activity at 10 uM using (5-FAM/QX) FRET peptide as substrate by fluorescence assay relative to control; in short: as §1
[6] = biological target: Macrophage metalloelastase (Homo sapiens) (UniProt P39900); experiment: Inhibition of C-terminal tagged human recombinant MMP12 catalytic domain expressed in Escherichia coli assessed as residual activity at 10 uM using (5-FAM/QX) FRET peptide as substrate by fluorescence assay relative to control; in short: as §1
[7] = biological target: T3, Interstitial collagenase (Homo sapiens) (UniProt P03956); experiment: Inhibition of MMP1 (unknown origin) assessed as residual activity at 10 uM using (5-FAM/QX) FRET peptide as substrate by fluorescence assay relative to control; in short: as §1
T3 sequence (whole entry): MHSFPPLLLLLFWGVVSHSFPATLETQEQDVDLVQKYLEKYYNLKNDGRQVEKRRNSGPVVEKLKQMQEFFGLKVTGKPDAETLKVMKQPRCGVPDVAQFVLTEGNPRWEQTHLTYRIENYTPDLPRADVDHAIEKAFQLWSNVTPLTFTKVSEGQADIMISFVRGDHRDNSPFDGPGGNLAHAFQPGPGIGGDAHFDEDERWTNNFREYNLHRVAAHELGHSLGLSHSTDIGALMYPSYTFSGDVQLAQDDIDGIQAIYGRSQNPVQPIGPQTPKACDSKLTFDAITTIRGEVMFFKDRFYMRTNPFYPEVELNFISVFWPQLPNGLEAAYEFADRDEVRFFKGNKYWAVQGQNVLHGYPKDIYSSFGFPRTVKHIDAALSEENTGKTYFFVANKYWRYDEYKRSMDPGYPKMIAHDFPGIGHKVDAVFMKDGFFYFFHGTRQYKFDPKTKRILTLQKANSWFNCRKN

[8] = biological target: 72 kDa type IV collagenase (Homo sapiens) (UniProt P08253); experiment: Inhibition of C-terminal tagged human recombinant MMP2 catalytic domain expressed in Escherichia coli assessed as residual activity at 10 uM using (5-FAM/QX) FRET peptide as substrate by fluorescence assay relative to control; in short: as §1
[9] = biological target: Stromelysin-1 (Homo sapiens) (UniProt P08254); experiment: Inhibition of C-terminal tagged human recombinant MMP3 catalytic domain expressed in Escherichia coli assessed as residual activity at 10 uM using (5-FAM/QX) FRET peptide as substrate by fluorescence assay relative to control; in short: as §1
[10] = biological target: T4, Matrilysin (Homo sapiens) (UniProt P09237); experiment: Inhibition of C-terminal tagged human recombinant MMP7 catalytic domain expressed in Escherichia coli assessed as residual activity at 10 uM using (5-FAM/QX) FRET peptide as substrate by fluorescence assay relative to control; in short: as §1
T4 sequence (whole entry): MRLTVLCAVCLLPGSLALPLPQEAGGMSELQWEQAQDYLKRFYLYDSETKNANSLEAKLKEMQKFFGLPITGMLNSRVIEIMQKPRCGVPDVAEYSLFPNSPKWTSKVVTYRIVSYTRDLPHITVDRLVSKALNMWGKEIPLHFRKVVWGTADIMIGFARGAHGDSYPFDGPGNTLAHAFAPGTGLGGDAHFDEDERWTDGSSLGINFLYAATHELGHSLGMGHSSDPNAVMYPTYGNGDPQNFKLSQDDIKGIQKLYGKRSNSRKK

[11] = biological target: Matrix metalloproteinase-9 (Homo sapiens) (UniProt P14780); experiment: Inhibition of MMP9 (unknown origin) assessed as residual activity at 10 uM using (5-FAM/QX) FRET peptide as substrate by fluorescence assay relative to control; in short: as §1
[12] = biological target: Neutrophil collagenase (Homo sapiens) (UniProt P22894); experiment: Inhibition of MMP8 (unknown origin) assessed as residual activity at 10 uM using (5-FAM/QX) FRET peptide as substrate by fluorescence assay relative to control; in short: as §1
Neutrophil collagenase (Homo sapiens), sequence (P22894 101-467 limits assumed): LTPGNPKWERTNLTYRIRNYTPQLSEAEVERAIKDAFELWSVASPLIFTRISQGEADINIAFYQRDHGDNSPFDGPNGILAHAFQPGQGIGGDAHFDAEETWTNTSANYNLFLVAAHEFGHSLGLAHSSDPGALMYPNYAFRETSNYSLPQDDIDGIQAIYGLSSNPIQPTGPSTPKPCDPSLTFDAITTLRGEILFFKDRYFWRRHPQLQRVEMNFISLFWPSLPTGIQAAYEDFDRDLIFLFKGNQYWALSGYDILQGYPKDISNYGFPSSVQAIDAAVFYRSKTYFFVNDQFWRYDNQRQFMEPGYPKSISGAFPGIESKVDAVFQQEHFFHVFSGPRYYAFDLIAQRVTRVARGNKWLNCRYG

72 kDa type IV collagenase (Homo sapiens), sequence (P08253 110-660 limits assumed): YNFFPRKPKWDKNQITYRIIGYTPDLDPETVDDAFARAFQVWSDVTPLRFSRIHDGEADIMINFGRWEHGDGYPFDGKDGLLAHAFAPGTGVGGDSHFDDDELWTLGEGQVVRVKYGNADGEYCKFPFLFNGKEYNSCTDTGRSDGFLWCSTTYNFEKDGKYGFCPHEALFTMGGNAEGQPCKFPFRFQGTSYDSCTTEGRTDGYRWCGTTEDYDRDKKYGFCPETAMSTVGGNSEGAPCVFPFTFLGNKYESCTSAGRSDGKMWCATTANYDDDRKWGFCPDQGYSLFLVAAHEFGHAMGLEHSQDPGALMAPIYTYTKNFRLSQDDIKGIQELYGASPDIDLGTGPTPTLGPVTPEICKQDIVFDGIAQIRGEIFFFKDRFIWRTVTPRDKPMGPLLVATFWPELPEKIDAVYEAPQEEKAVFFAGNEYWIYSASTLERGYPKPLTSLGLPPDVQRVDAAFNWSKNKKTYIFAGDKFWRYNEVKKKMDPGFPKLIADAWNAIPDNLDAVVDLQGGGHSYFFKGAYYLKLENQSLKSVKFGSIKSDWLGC
Stromelysin-1 (Homo sapiens), sequence (P08254 100-477 limits assumed): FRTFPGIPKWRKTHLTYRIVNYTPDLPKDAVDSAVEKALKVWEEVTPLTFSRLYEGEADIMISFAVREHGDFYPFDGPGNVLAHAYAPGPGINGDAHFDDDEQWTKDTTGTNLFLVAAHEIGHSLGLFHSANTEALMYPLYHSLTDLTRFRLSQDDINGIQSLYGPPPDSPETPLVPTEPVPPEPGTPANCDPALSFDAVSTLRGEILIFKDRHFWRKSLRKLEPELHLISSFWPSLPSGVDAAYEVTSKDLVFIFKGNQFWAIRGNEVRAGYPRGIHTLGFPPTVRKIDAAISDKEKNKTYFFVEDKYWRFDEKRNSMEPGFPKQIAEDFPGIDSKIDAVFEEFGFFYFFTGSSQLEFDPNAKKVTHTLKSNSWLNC
Matrix metalloproteinase-9 (Homo sapiens), sequence (P14780 whole entry): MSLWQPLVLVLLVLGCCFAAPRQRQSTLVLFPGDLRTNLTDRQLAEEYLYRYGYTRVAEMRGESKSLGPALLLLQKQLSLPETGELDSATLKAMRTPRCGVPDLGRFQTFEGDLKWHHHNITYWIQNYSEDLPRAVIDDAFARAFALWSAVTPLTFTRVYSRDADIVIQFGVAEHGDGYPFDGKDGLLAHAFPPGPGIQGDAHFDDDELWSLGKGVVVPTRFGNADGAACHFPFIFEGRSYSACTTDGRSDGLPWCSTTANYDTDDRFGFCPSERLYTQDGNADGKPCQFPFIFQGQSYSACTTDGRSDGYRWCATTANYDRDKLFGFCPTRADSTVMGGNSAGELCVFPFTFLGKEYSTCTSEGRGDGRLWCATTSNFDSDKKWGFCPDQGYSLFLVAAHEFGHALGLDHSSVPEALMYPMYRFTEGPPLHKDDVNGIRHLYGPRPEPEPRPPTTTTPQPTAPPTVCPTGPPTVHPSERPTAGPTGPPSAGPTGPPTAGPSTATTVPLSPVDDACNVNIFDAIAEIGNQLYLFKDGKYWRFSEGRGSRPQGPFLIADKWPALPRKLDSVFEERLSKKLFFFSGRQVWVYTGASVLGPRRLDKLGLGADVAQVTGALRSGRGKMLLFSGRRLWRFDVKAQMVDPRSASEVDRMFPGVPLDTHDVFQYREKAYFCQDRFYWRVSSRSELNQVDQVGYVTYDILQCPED
Macrophage metalloelastase (Homo sapiens), sequence (P39900 106-470 limits assumed): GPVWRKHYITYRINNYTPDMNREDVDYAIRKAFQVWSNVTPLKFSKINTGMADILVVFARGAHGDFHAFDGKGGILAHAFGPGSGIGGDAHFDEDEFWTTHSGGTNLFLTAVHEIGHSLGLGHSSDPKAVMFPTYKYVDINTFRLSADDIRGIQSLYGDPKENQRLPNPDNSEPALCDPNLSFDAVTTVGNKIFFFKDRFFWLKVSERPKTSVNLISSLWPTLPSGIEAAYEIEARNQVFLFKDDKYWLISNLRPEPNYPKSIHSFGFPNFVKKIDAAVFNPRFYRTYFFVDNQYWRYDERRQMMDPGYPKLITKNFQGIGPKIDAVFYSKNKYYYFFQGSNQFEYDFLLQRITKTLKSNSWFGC

| Compound | Activity (Stromelysin-2 [1]) | Activity (Collagenase 3 [2]) | IC50 (Stromelysin-2 [3]; read-out: IC50) | IC50 (Stromelysin-2 [3]; read-out: pIC50 (converted)) | IC50 (Collagenase 3 [4]; read-out: IC50) | IC50 (Collagenase 3 [4]; read-out: pIC50 (converted)) | other results |
| --- | --- | --- | --- | --- | --- | --- | --- |
| COc1cc(CNC(=O)C#Cc2cn(Cc3ccc(C(=O)NCC(=O)O)cc3)c(=O)[nH]c2=O)ccc1F | 68.6% | 5.1% |  |  |  |  |  |
| CNC(=O)c1ccc(Cn2cc(C#CC(=O)NCc3ccc(F)c(OC)c3)c(=O)[nH]c2=O)cc1 | 15.4% | 7.5% | 635 nM | 479 to 832 nM | 86 nM | 67.6 to 112 nM |  |
| COc1cccc(CNC(=O)c2nc3scc(COCc4ccc(C(=O)O)cc4)c3c(=O)[nH]2)c1 [T-26c] |  |  | 358 nM | 309 to 407 nM | 0.19 nM | 0.138 to 0.275 nM |  |
| COc1cc(CNC(=O)C#Cc2cn(Cc3ccc(C(=O)N[C@@H](CO)C(=O)O)cc3)c(=O)[nH]c2=O)ccc1F | 10.4% | 0.8% | 705 nM | 501 to 832 nM | 14 nM | 7.76 to 15.1 nM |  |
| COc1cc(CNC(=O)C#Cc2cn(Cc3ccc(C(=O)NCCO)cc3)c(=O)[nH]c2=O)ccc1F | 14.2% | 2.6% | 347 nM | 275 to 398 nM | 58 nM | 44.7 to 72.4 nM |  |
| COc1cc(CNC(=O)C#Cc2cn(Cc3ccc(C(=O)N[C@H](C)C(=O)O)cc3)c(=O)[nH]c2=O)ccc1F | 26.6% | 0.4% |  |  |  |  |  |
| COC(=O)c1ccc(Cn2cc(C#CC(=O)NCc3ccc(F)c(OC)c3)c(=O)[nH]c2=O)cc1 | 18% | 4.6% | 506 nM | 457 to 562 nM | 128 nM | 100 to 158 nM |  |
| COc1cc(CNC(=O)C#Cc2cn(Cc3ccc(C(N)=O)cc3)c(=O)[nH]c2=O)ccc1F | 13.9% | 4.4% | 1210 nM | 4790 to 18200 nM | 111 nM | 77.6 to 162 nM |  |
| COc1cc(CNC(=O)C#Cc2cn(Cc3ccc(C(=O)N[C@@H](C)C(=O)O)cc3)c(=O)[nH]c2=O)ccc1F | 28.5% | 0.8% |  |  |  |  |  |
| COc1cc(CNC(=O)C#Cc2cn(Cc3ccc(C(=O)N(C)C)cc3)c(=O)[nH]c2=O)ccc1F | 7.1% | 1.4% | 243 nM | 186 to 589 nM | 89 nM | 70.8 to 110 nM |  |
| COc1cc(CNC(=O)C#Cc2cn(Cc3ccc(S(=O)(=O)NC(C)C)cc3)c(=O)[nH]c2=O)ccc1F | 10.2% | 2.2% | 147 nM | 67.6 to 141 nM | 25 nM | 15.1 to 34.7 nM |  |
| COC(=O)CNC(=O)c1ccc(Cn2cc(C#CC(=O)NCc3ccc(F)c(OC)c3)c(=O)[nH]c2=O)cc1 | 52.8% | 12.2% |  |  |  |  |  |
| CNS(=O)(=O)c1ccc(Cn2cc(C#CC(=O)NCc3ccc(F)c(OC)c3)c(=O)[nH]c2=O)cc1 | 12.8% | 1.8% | 531 nM | 407 to 676 nM | 35 nM | 25.7 to 40.7 nM |  |
| COC(=O)[C@H](CO)NC(=O)c1ccc(Cn2cc(C#CC(=O)NCc3ccc(F)c(OC)c3)c(=O)[nH]c2=O)cc1 | 21.9% | 3.9% |  |  |  |  |  |
| COc1cc(CNC(=O)C#Cc2cn(Cc3ccc(C(=O)NC(C)C)cc3)c(=O)[nH]c2=O)ccc1F | 56.6% | 14.2% |  |  |  |  |  |
| COc1cc(CNC(=O)C#Cc2cn(Cc3ccc(-c4cnco4)cc3)c(=O)[nH]c2=O)ccc1F | 2.8% | 0.4% | 31 nM | 24.5 to 29.5 nM | 5 nM | 3.63 to 5.5 nM | Activity [5]: 97.6%; Activity [6]: 88.5%; Activity [7]: 100%; Activity [8]: 100%; Activity [9]: 37.3%; Activity [10]: 87.1%; Activity [11]: 97.8%; Activity [12]: 96.7% |
| COc1cc(CNC(=O)C#Cc2cn(Cc3ccc(S(=O)(=O)N(C)C)cc3)c(=O)[nH]c2=O)ccc1F | 47.9% | 5.8% |  |  |  |  |  |
| COC(=O)CNS(=O)(=O)c1ccc(Cn2cc(C#CC(=O)NCc3ccc(F)c(OC)c3)c(=O)[nH]c2=O)cc1 | 14.3% | 2.1% | 485 nM | 245 to 437 nM | 32 nM | 15.1 to 34.7 nM |  |
| COc1cc(CNC(=O)C#Cc2cn(Cc3ccc(C(=O)NC4CC4)cc3)c(=O)[nH]c2=O)ccc1F | 30.8% | 5.9% |  |  |  |  |  |
| COc1cc(CNC(=O)C#Cc2cn(Cc3ccc(S(N)(=O)=O)cc3)c(=O)[nH]c2=O)ccc1F | 19.1% | 3.9% | 7380 nM | 4790 to 18200 nM | 258 nM | 204 to 324 nM |  |
| COc1cc(CNC(=O)C#Cc2cn(Cc3ccc(S(=O)(=O)N4CCOCC4)cc3)c(=O)[nH]c2=O)ccc1F | 15.7% | 1.2% | 1930 nM | 759 to 1700 nM | 66 nM | 16.2 to 36.3 nM |  |
| COc1cc(CNC(=O)C#Cc2cn(Cc3ccc(C(=O)NC(C)(C)C)cc3)c(=O)[nH]c2=O)ccc1F | 55.7% | 13.3% |  |  |  |  |  |
| COC(=O)[C@H](C)NC(=O)c1ccc(Cn2cc(C#CC(=O)NCc3ccc(F)c(OC)c3)c(=O)[nH]c2=O)cc1 | 15.5% | 2.5% | 751 nM | 490 to 1070 nM | 149 nM | 102 to 195 nM |  |
| COC(=O)[C@H]1CCCN1C(=O)c1ccc(Cn2cc(C#CC(=O)NCc3ccc(F)c(OC)c3)c(=O)[nH]c2=O)cc1 | 17.5% | 1.8% | 2050 nM | 1260 to 4900 nM | 175 nM | 209 to 219 nM |  |
| COc1cc(CNC(=O)C#Cc2cn(Cc3ccc(S(=O)(=O)NC4CC4)cc3)c(=O)[nH]c2=O)ccc1F | 19.6% | 2.2% | 110 nM | 67.6 to 112 nM | 14 nM | 10.2 to 11.7 nM |  |
| COc1cc(CNC(=O)C#Cc2cn(Cc3ccc(C(=O)N4CCC[C@@H]4C(=O)O)cc3)c(=O)[nH]c2=O)ccc1F | 68.9% | 1.9% |  |  |  |  |  |
| O=C(O)CCCOc1cccc(CNC(=O)C#Cc2cn(Cc3ccc(C(=O)O)cc3)c(=O)[nH]c2=O)c1 |  |  | 8400 nM |  |  |  |  |
| COc1cc(CNC(=O)C#Cc2cn(Cc3ccc(C(=O)N[C@H](CO)C(=O)O)cc3)c(=O)[nH]c2=O)ccc1F | 77% | 5.6% |  |  |  |  |  |
| COc1cc(CNC(=O)C#Cc2cn(Cc3ccc(S(=O)(=O)NC(C)(C)C)cc3)c(=O)[nH]c2=O)ccc1F | 6.9% | 1.7% | 131 nM | 51.3 to 141 nM | 26 nM | 12 to 20.9 nM |  |
